Measurements published in ChEMBL document CHEMBL1141391 (J Med Chem, 2007).

Columns and labels:
A2780 = experiment: Cytotoxicity against A2780 cell line; assay type: cell-based; details: Homo sapiens
PC-3 = experiment: Cytotoxicity against PC3 cell line by MTT assay; assay type: cell-based; details: Homo sapiens
Tubulin (Homo sapiens) = Tubulin (Homo sapiens) (UniProt P68371+Q9H4B7+P0DPH7+P68366+Q13509+Q71U36+P04350+Q3ZCM7+P07437+P68363+Q9BQE3+Q6PEY2+Q13885+Q9BVA1+Q9BUF5); experiment: Induction of GTP-tubulin polymerization; assay type: protein-complex assay
Procedure, shortened: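 ED50 for induction of tubulin assembly, read by light scattering at 350 nm or by fluorescence in a 96-well format. GTP-tubulin was used unless otherwise stated. Some samples were run with GDP-tubulin and normalized to the GTP-tubulin scale. Some values are single determinations.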

1A9 = experiment: Inhibition of growth in 1A9 cell line after 72 hrs; assay type: functional, cell-based; details: Homo sapiens, 1A9, 72 h
1A9/ptx-10 = experiment: Inhibition of growth in paclitaxel resistant 1A9-PTX10 F-beta-270V mutant cell line after 72 hrs by SRB assay; assay type: functional, cell-based; details: Homo sapiens, 1A9/ptx-10, 72 h
[1] = Inhibition of growth in epothilone A resistant 1A9-A8 T-beta-274I mutant cell line after 72 hrs by SRB assay; assay type: functional, cell-based; details: Homo sapiens, 1A9, 72 h

Row | SMILES | ED50 (Tubulin (Homo sapiens)) [nM] | IC50 (A2780) [nM] | IC50 (PC-3) [nM] | IC50 (1A9) [nM] | IC50 (1A9/ptx-10) [nM] | IC50 [1] [nM]
1 | CC(=O)O[C@H]1C(=O)[C@@]2(C)[C@@H]3[C@H](OC(=O)c4ccccc4)[C@]4(O)C[C@H](OC(=O)[C@H](O)[C@@H](NC(=O)c5ccccc5)c5ccccc5OC/C=C/CCC(=O)O[C@]35CO[C@@H]5C[C@@H]2O)C(C)=C1C4(C)C | 900 | 830 | 55 | – | – | –
2 | CC(=O)O[C@H]1C(=O)[C@@]2(C)[C@@H]3[C@H](OC(=O)c4ccccc4)[C@]4(O)C[C@H](OC(=O)[C@H](O)[C@@H](NC(=O)c5ccccc5)c5cccc(c5)OCCCCCC(=O)O[C@]35CO[C@@H]5C[C@@H]2O)C(C)=C1C4(C)C | 3400 | 3600 | 1000 | – | – | –
3 | CC(=O)O[C@H]1C(=O)[C@@]2(C)[C@@H]3[C@H](OC(=O)c4ccccc4)[C@]4(O)C[C@H](OC(=O)[C@H](O)[C@@H](NC(=O)c5ccccc5)c5cccc(c5)OCCCC(=O)O[C@]35CO[C@@H]5C[C@@H]2O)C(C)=C1C4(C)C | 1400 | 700 | 53 | – | – | –
4 | CC(=O)O[C@H]1C(=O)[C@@]2(C)[C@@H]3[C@H](OC(=O)c4ccccc4)[C@]4(O)C[C@H](OC(=O)[C@H](O)[C@@H](NC(=O)c5ccccc5)c5ccccc5OCCCCCC(=O)O[C@]35CO[C@@H]5C[C@@H]2O)C(C)=C1C4(C)C | 760 | 980 | 51 | – | – | –
5 | CC(=O)O[C@H]1C(=O)[C@@]2(C)[C@@H]3[C@H](OC(=O)c4ccccc4)[C@]4(O)C[C@H](OC(=O)[C@H](O)[C@@H](NC(=O)c5ccccc5)c5ccccc5OCCCCC(=O)O[C@]35CO[C@@H]5C[C@@H]2O)C(C)=C1C4(C)C | 230 | 28 | 13 | – | – | –
6 | CC(=O)O[C@H]1C(=O)[C@@]2(C)[C@@H]3[C@H](OC(=O)c4ccccc4)[C@]4(O)C[C@H](OC(=O)[C@H](O)[C@@H](NC(=O)c5ccccc5)c5ccccc5OC/C=C/CCCCC(=O)O[C@]35CO[C@@H]5C[C@@H]2O)C(C)=C1C4(C)C | 930 | 1840 | 500 | – | – | –
7 | CC(=O)O[C@H]1C(=O)[C@@]2(C)[C@@H]3[C@H](OC(=O)c4ccccc4)[C@]4(O)C[C@H](OC(=O)[C@H](O)[C@@H](NC(=O)c5ccccc5)c5ccccc5OCCCCCCC(=O)O[C@]35CO[C@@H]5C[C@@H]2O)C(C)=C1C4(C)C | 850 | 2000 | 390 | – | – | –
8 | CC(=O)O[C@H]1C(=O)[C@@]2(C)[C@@H]3[C@H](OC(=O)c4ccccc4)[C@]4(O)C[C@H](OC(=O)[C@H](O)[C@@H](NC(=O)c5ccccc5)c5ccccc5OC/C=C/CCCC(=O)O[C@]35CO[C@@H]5C[C@@H]2O)C(C)=C1C4(C)C | 530 | 440 | 90 | – | – | –
9 | COc1cccc(C(=O)O[C@H]2[C@@H]3[C@]45CO[C@@H]4C[C@H](O)[C@@]3(C)C(=O)[C@H](OC(C)=O)C3=C(C)[C@H](C[C@]2(O)C3(C)C)OC(=O)[C@H](O)[C@@H](NC(=O)c2ccccc2)c2ccccc2C/C=C/C(=O)O5)c1 | 220 | 17.7 | 8.2 | – | – | –
10 | COc1cccc(C(=O)O[C@H]2[C@@H]3[C@]45CO[C@@H]4C[C@H](O)[C@@]3(C)C(=O)[C@H](OC(C)=O)C3=C(C)[C@H](C[C@]2(O)C3(C)C)OC(=O)[C@H](O)[C@@H](NC(=O)OC(C)(C)C)c2ccccc2CCCC(=O)O5)c1 | 220 | 0.49 | 1.3 | – | – | –
11 | CC(=O)O[C@H]1C(=O)[C@@]2(C)[C@@H]3[C@H](OC(=O)c4ccccc4)[C@]4(O)C[C@H](OC(=O)[C@H](O)[C@@H](NC(=O)c5ccccc5)c5cccc(c5)CCCCC(=O)O[C@]35CO[C@@H]5C[C@@H]2O)C(C)=C1C4(C)C | 1400 | 8800 | 570 | – | – | –
12 | CC(=O)O[C@H]1C(=O)[C@@]2(C)[C@@H]3[C@H](OC(=O)c4ccccc4)[C@]4(O)C[C@H](OC(=O)[C@H](O)[C@@H](NC(=O)OC(C)(C)C)c5ccccc5CCCC(=O)O[C@]35CO[C@@H]5C[C@@H]2O)C(C)=C1C4(C)C | 180 | 0.65 | 1.5 | – | – | –
13 | COc1cccc(C(=O)O[C@H]2[C@@H]3[C@]45CO[C@@H]4C[C@H](O)[C@@]3(C)C(=O)[C@H](OC(C)=O)C3=C(C)[C@H](C[C@]2(O)C3(C)C)OC(=O)[C@H](O)[C@@H](NC(=O)OC(C)(C)C)c2ccccc2/C=C/CC(=O)O5)c1 | 350 | > 6 | 11 | – | – | –
14 | COc1cccc(C(=O)O[C@H]2[C@@H]3[C@]45CO[C@@H]4C[C@H](O)[C@@]3(C)C(=O)[C@H](OC(C)=O)C3=C(C)[C@H](C[C@]2(O)C3(C)C)OC(=O)[C@H](O)[C@@H](NC(=O)c2ccccc2)c2ccccc2/C=C/CC(=O)O5)c1 | 570 | 23.7 | 6 | – | – | –
15 | CC(=O)O[C@H]1C(=O)[C@@]2(C)[C@@H]3[C@H](OC(=O)c4ccccc4)[C@]4(O)C[C@H](OC(=O)[C@H](O)[C@@H](NC(=O)c5ccccc5)c5ccccc5/C=C/CC(=O)O[C@]35CO[C@@H]5C[C@@H]2O)C(C)=C1C4(C)C | 330 | 0.5 | 3.1 | – | – | –
16 | COc1cccc(C(=O)O[C@H]2[C@@H]3[C@]45CO[C@@H]4C[C@H](O)[C@@]3(C)C(=O)[C@H](OC(C)=O)C3=C(C)[C@H](C[C@]2(O)C3(C)C)OC(=O)[C@H](O)[C@@H](NC(=O)c2ccccc2)c2ccccc2CCCC(=O)O5)c1 | – | 23.1 | – | – | – | –
17 | CC(=O)O[C@H]1C(=O)[C@@]2(C)[C@@H]3[C@H](OC(=O)c4ccccc4)[C@]4(O)C[C@H](OC(=O)[C@H](O)[C@@H](NC(=O)OC(C)(C)C)c5ccccc5/C=C/CC(=O)O[C@]35CO[C@@H]5C[C@@H]2O)C(C)=C1C4(C)C | 490 | 1.4 | 3.2 | – | – | –
18 | CC(=O)O[C@H]1C(=O)[C@@]2(C)[C@@H]3[C@H](OC(=O)c4ccccc4)[C@]4(O)C[C@H](OC(=O)[C@H](O)[C@@H](NC(=O)c5ccccc5)c5cccc(c5)OC/C=C\C(=O)O[C@]35CO[C@@H]5C[C@@H]2O)C(C)=C1C4(C)C | 4600 | 6300 | 580 | – | – | –

Second part, led by results:

Row | ED50 (Tubulin (Homo sapiens)) [nM] | SMILES | IC50 (A2780) [nM] | IC50 (PC-3) [nM] | IC50 (1A9) [nM] | IC50 (1A9/ptx-10) [nM] | IC50 [1] [nM]
19 | 1800 | C=CCCC(=O)O[C@@]12CO[C@@H]1C[C@H](O)[C@@]1(C)C(=O)[C@H](OC(C)=O)C3=C(C)[C@@H](OC(=O)[C@H](O)[C@@H](NC(=O)c4ccccc4)c4cccc(OCC=C)c4)C[C@@](O)([C@@H](OC(=O)c4ccccc4)[C@H]21)C3(C)C | 2520 | 2600 | – | – | –
20 | 2200 | C=CCCCC(=O)O[C@@]12CO[C@@H]1C[C@H](O)[C@@]1(C)C(=O)[C@H](OC(C)=O)C3=C(C)[C@@H](OC(=O)[C@H](O)[C@@H](NC(=O)c4ccccc4)c4cccc(OCC=C)c4)C[C@@](O)([C@@H](OC(=O)c4ccccc4)[C@H]21)C3(C)C | 7400 | 4600 | – | – | –
21 | 1000 | C=CCOc1cccc([C@H](NC(=O)c2ccccc2)[C@@H](O)C(=O)O[C@H]2C[C@@]3(O)[C@@H](OC(=O)c4ccccc4)[C@@H]4[C@]5(OC(=O)C=C)CO[C@@H]5C[C@H](O)[C@@]4(C)C(=O)[C@H](OC(C)=O)C(=C2C)C3(C)C)c1 | 1900 | 550 | – | – | –
22 | 1200 | C=CCOc1ccccc1[C@H](NC(=O)c1ccccc1)[C@@H](O)C(=O)O[C@H]1C[C@@]2(O)[C@@H](OC(=O)c3ccccc3)[C@@H]3[C@]4(OC(=O)C=C)CO[C@@H]4C[C@H](O)[C@@]3(C)C(=O)[C@H](OC(C)=O)C(=C1C)C2(C)C | 17800 | 2800 | – | – | –
23 | 500 | CC(=O)O[C@H]1C(=O)[C@@]2(C)[C@H]([C@H](OC(=O)c3ccccc3)[C@]3(O)C[C@H](OC(=O)[C@H](O)[C@@H](NC(=O)c4ccccc4)c4ccccc4)C(C)=C1C3(C)C)[C@]1(OC(C)=O)CO[C@@H]1C[C@@H]2O [PACLITAXEL] | – | 5 | 4.8 | 157 | 21.5
24 | 2700 | C=CCCOc1ccccc1[C@H](NC(=O)c1ccccc1)[C@@H](O)C(=O)O[C@H]1C[C@@]2(O)[C@@H](OC(=O)c3ccccc3)[C@@H]3[C@]4(OC(=O)C=C)CO[C@@H]4C[C@H](O)[C@@]3(C)C(=O)[C@H](OC(C)=O)C(=C1C)C2(C)C | 19800 | > 13200 | – | – | –
25 | 1400 | C=CC(=O)O[C@@]12CO[C@@H]1C[C@H](O)[C@@]1(C)C(=O)[C@H](OC(C)=O)C3=C(C)[C@@H](OC(=O)[C@H](O)[C@@H](NC(=O)c4ccccc4)c4ccccc4C=C)C[C@@](O)([C@@H](OC(=O)c4ccccc4)[C@H]21)C3(C)C | 1600 | 275 | – | – | –
26 | 1000 | C=CC(=O)O[C@@]12CO[C@@H]1C[C@H](O)[C@@]1(C)C(=O)[C@H](OC(C)=O)C3=C(C)[C@@H](OC(=O)[C@H](O)[C@@H](NC(=O)c4ccccc4)c4cccc(C=C)c4)C[C@@](O)([C@@H](OC(=O)c4ccccc4)[C@H]21)C3(C)C | 1700 | 320 | – | – | –
27 | 1400 | C=CCc1ccccc1[C@H](NC(=O)c1ccccc1)[C@@H](O)C(=O)O[C@H]1C[C@@]2(O)[C@@H](OC(=O)c3ccccc3)[C@@H]3[C@]4(OC(=O)C=C)CO[C@@H]4C[C@H](O)[C@@]3(C)C(=O)[C@H](OC(C)=O)C(=C1C)C2(C)C | 1300 | 550 | – | – | –
